Laboratory results published in ChEMBL document CHEMBL3244085, “Synthesis and biological evaluation of 10-oxa-11-deoxyprostaglandin E1 and 10-nor-9,11-secoprostaglandin F1 and their derivatives” (1978).
Active and inactive are the calls of the source. The rule behind the calls is not given here.

Key:
Hamster [1] = experiment: Interruption of pregnancy in hamster at 1 mg, sc administered on day 3 of pregnancy; format: functional, organism-based; details: Cricetinae
Outline: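 Pregnant hamsters, ten per compound. A single 1 mg per animal dose is given subcutaneously in ethanol on day 3 of pregnancy, and interruption of pregnancy is scored (modified Giannina method).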

Cricetinae = experiment: Induction of uterus contraction in hamster at 20 ug; format: functional, tissue-based
Outline: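 Isolated hamster uterine strip in vitro, Holton method; compound added at 20 µg and scored for oxytocin-like contractile activity.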

Gerbillinae [2] = experiment: (§1) Inhibition of PGE2-induced colon smooth muscle contraction in gerbil at 20 ug/15 ml pretreated for 30 seconds followed by PGE2-challenge measured after 90 seconds relative to control; format: functional
Outline: (§2)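 Isolated colon smooth muscle from male gerbils in a chamber (Holton method). Compound is introduced at the stated level per 15 mL; 30 s later 40 ng PGE2 is added. Antagonism is read as % inhibition of the PGE2 response.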

Gerbillinae [3] = experiment: (§3) Inhibition of PGE2-induced colon smooth muscle contraction in gerbil at 40 ug/15 ml pretreated for 30 seconds followed by PGE2-challenge measured after 90 seconds relative to control; format: functional; outline: as §2
Gerbillinae [4] = experiment: (§4) Inhibition of PGE2-induced colon smooth muscle contraction in gerbil at 80 ug/15 ml pretreated for 30 seconds followed by PGE2-challenge measured after 90 seconds relative to control; format: functional; outline: as §2
Gerbillinae [5] = experiment: (§5) Inhibition of PGE2-induced colon smooth muscle contraction in gerbil at 125 ug/15 ml pretreated for 30 seconds followed by PGE2-challenge measured after 90 seconds relative to control; format: functional; outline: as §2
[6] = as §1; format: functional, Gerbillinae; outline: as §2
[7] = as §3; format: functional, Gerbillinae; outline: as §2
[8] = as §4; format: functional, Gerbillinae; outline: as §2
[9] = as §5; format: functional, Gerbillinae; outline: as §2
Gerbillinae [10] = experiment: Inhibition of PGE2-induced colon smooth muscle contraction in gerbil at […] pretreated for 30 seconds followed by PGE2-challenge measured after 90 seconds; format: functional; outline: as §2
Hamster [11] = experiment: Interruption of pregnancy in hamster at 12.5 ug, sc administered on day 3 of pregnancy relative to control; format: functional, Cricetinae

Row | SMILES | Activity (Hamster [1]) | Activity (Cricetinae) | other results
1 | CCCCC[C@@H](O)/C=C/[C@@H](CO)[C@H](CO)CCCCCCC(=O)OC | inactive | inactive | inhibition (Gerbillinae [2]): inactive; inhibition (Gerbillinae [3]): inactive; inhibition (Gerbillinae [4]): inactive; inhibition (Gerbillinae [5]): inactive
2 | CCCCC[C@@H](O)/C=C/[C@H]1COC(=O)[C@@H]1CCCCCCC(=O)OC (single isomer, unassigned) | inactive | inactive | 
3 | CCCCC[C@H](O)/C=C/[C@@H](CO)[C@H](CO)CCCCCCC(=O)OC | inactive | inactive | inhibition (INH) [6]: 0%; inhibition (INH) [7]: 14%; inhibition (INH) [8]: 26%; inhibition (INH) [9]: 41%
4 | CCCCC[C@@](C)(O)/C=C/[C@H]1COC(=O)[C@@H]1CCCCCCC(=O)OC (racemic) | inactive | inactive | inhibition (Gerbillinae [10]): inactive
5 | CCCCC[C@H](O)/C=C/[C@@H]1[C@@H](C/C=C\CCCC(=O)O)[C@@H](O)C[C@H]1O [DINOPROST] |  |  | Activity (Hamster [11]): 100%
6 | CCCCC[C@H](O)/C=C/[C@H]1COC(=O)[C@@H]1CCCCCCC(=O)OC (racemic) | inactive | inactive | 
7 | CCCCC[C@](C)(O)/C=C/[C@H]1COC(=O)[C@@H]1CCCCCCC(=O)OC (racemic) | inactive | inactive | inhibition (Gerbillinae [10]): inactive
